Assay results from different studies.
Lines come from different studies, so protocols differ.
Target: Acetylcholinesterase (ache, Electrophorus electricus, UniProt O42275)
Read-out: enzyme activity
Action: inhibitor

Structure (SMILES) | test | conditions | IC50
CC=C1[C@H]2C=C(C)C[C@]1(N)c1cc(OCCC)c(=O)[nH]c1C2 | Ellman | – | 10.2 µM
Cc1c(C(=O)[C@H]2[C@H](c3cn(C)c4ccccc34)[C@H]3CSCN3[C@]23C(=O)Nc2cc(Cl)ccc23)cnn1-c1ccccc1 | Ellman | – | > 100 µM
CC1(C)O[C@H]2CC(=O)OC[C@]23[C@H]2CC[C@@]4(C)[C@H](c5ccoc5)OC(=O)[C@H]5O[C@]54[C@]2(C)C(=O)C[C@@H]13 | Ellman | – | 1060 µM
Cc1c(C(=O)[C@H]2[C@H](c3c[nH]c4ccc(Br)cc34)[C@H]3CCCN3[C@]23C(=O)Nc2ccccc23)cnn1-c1ccccc1 | Ellman | – | > 100 µM
CC=C1[C@H]2C=C(C)C[C@]1(N)c1cc(OC)c(=O)[nH]c1C2 | Ellman | – | 0.16 µM
C#CCN(C)c1nc(NCCCCC2CCN(Cc3ccccc3)CC2)c(C#N)cc1C#N | Ellman | – | 0.00074 µM
Cc1c(C(=O)[C@H]2[C@H](c3cn(C)c4ccccc34)[C@H]3CSCN3[C@]23C(=O)Nc2ccccc23)cnn1-c1ccccc1 | Ellman | – | > 100 µM
CC=C1[C@H]2C=C(C)C[C@]1(N)c1cc(I)c(=O)[nH]c1C2 | Ellman | – | 14.1 µM
O=C(CNC(=S)NN=Cc1ccc([N+](=O)[O-])cc1)c1ccc(Cl)cc1 | Ellman | – | 340 µM
COP(=O)(OC)OC(C)=C1CCOC1=O | Ellman | pH 8 | > 1000 µM
O=C(NCCN1CCN(Cc2ccccc2)CC1)c1cc2cccc(O)c2o1 | Ellman | – | 20 µM
CCOc1ccc(C=NNC(=S)NCC(=O)c2ccc(-c3ccccc3)cc2)cc1 | Ellman | – | 460 µM
CC=C1[C@H]2C=C(C)C[C@]1(N)c1cc(OCC)c(=O)[nH]c1C2 | Ellman | – | 0.22 µM
O=C(NCC1CCN(Cc2ccccc2)CC1)c1cc2ccccc2o1 | Ellman | – | 30 µM
CC(C)c1cc(C(C)C)c(S(=O)(=O)NNC(=O)C(=O)NNS(=O)(=O)c2c(C(C)C)cc(C(C)C)cc2C(C)C)c(C(C)C)c1 | Ellman | with preincubation | 4.25 µM
Cc1c(C(=O)[C@H]2[C@H](c3c[nH]c4ccc(Br)cc34)CN(C)[C@]23C(=O)Nc2cc(Cl)ccc23)cnn1-c1ccccc1 | Ellman | – | 27.8 µM
C#CCN(C)c1nc(NCCCCC2CCN(Cc3ccccc3)CC2)c(C#N)c(-c2ccccc2)c1C#N | Ellman | – | 0.023 µM
CC=C1[C@H]2C=C(C)C[C@]1(N)c1cc(N)c(=O)[nH]c1C2 | Ellman | – | 0.32 µM
Cc1c(C(=O)[C@H]2[C@H](c3c[nH]c4ccccc34)[C@H]3CSCN3[C@]23C(=O)Nc2cc(Cl)ccc23)cnn1-c1ccccc1 | Ellman | – | > 100 µM
CC=C1[C@H]2C=C(C)C[C@]1(N)c1cc(C)c(=O)[nH]c1C2 | Ellman | – | 0.35 µM
CC(C)=CCC/C(C)=C/COc1cc(O)cc(O)c1C(=O)c1ccccc1 | – | – | 192 µM
